Here are results for 2 molecules from ChEMBL document CHEMBL1133102, “Novel inhibitors of nucleoside triphosphate diphosphohydrolases: chemical synthesis and biochemical and pharmacological characterizations” (J Med Chem, 2000).

Holding throughout (type): tissue-based
For series [1], the target named is T1, Ectonucleoside triphosphate diphosphohydrolase 1 (Bos taurus, UniProt O18956).
T1 sequence (O18956 whole entry): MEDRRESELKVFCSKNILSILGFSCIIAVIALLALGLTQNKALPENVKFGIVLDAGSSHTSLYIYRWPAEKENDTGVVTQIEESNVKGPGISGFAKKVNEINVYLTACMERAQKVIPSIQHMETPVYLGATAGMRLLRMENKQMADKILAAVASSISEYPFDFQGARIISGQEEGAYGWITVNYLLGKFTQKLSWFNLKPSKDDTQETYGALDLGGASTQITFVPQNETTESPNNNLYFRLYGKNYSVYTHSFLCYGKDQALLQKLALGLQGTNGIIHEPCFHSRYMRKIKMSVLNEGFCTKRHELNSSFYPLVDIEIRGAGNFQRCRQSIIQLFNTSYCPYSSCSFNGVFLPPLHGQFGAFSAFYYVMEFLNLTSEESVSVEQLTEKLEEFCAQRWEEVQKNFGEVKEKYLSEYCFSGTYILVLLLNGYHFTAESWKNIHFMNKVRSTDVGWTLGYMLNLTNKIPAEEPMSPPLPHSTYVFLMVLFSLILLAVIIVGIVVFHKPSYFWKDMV
Kind of series: (§1) Tested for inhibition of Nucleoside Triphosphate Diphosphohydrolase (NTPDase) from bovine spleen. In outline:
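Bovine spleen particulate fraction. Medium: 8 mM CaCl2, 5 mM tetramisole, 50 mM Tris, 50 mM imidazole, pH 7.6, 37 °C. Started with 1.9 μg enzyme, stopped after 7 min; Pi release read by malachite green. Triplicate.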

Compound in series [2]: CCCCOc1nc2c(N)ncnc2n1[C@@H]1O[C@H](COP(=O)(O)OP(=O)(O)OP(=O)(O)O)[C@@H](O)[C@H]1O
The description is as §1. In outline: (§2)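 Bovine spleen particulate fraction. […] Medium: 8 mM CaCl2, 5 mM tetramisole, 50 mM Tris, 50 mM imidazole, pH 7.6, 37 °C. Started with 1.9 μg enzyme, stopped after 7 min; Pi release read by malachite green. Triplicate.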

Compound in series [3]: Nc1ncnc2c1ncn2[C@@H]1O[C@H](COP(=O)(O)OP(=O)(O)O)[C@@H](O)[C@H]1O
The description is as §1. The gist of the method:
as §2

Compound in series [4]: CCCCSc1nc(N)c2ncn([C@@H]3O[C@H](COP(=O)(O)OP(=O)(O)OP(=O)(O)O)[C@@H](O)[C@H]3O)c2n1
The description is as §1. The gist of the method: as §2

Compound in series [5]: CCCCOc1nc(N)c2ncn([C@@H]3O[C@H](COP(=O)(O)OP(=O)(O)OP(=O)(O)O)[C@@H](O)[C@H]3O)c2n1
The series is described as §1. In outline:
as §2

Compound in series [6]: CCCCNc1nc2c(N)ncnc2n1[C@@H]1O[C@H](COP(=O)(O)OP(=O)(O)OP(=O)(O)O)[C@@H](O)[C@H]1O
Described as §1. In outline:
as §2

Compound in series [7]: Nc1ncnc2c1nc(Br)n2C1O[C@H](COP(=O)(O)OP(=O)(O)OP(=O)(O)O)[C@@H](O)[C@H]1O
Described as §1. The gist of the method: as §2

Compound in series [8]: CCSc1nc2c(N)ncnc2n1[C@@H]1O[C@H](COP(=O)(O)OP(=O)(O)OP(=O)(O)O)[C@@H](O)[C@H]1O
The description is as §1. The gist of the method: as §2

Compound in series [9]: Nc1ncnc2c1ncn2[C@@H]1O[C@H](COP(=O)(O)OP(=O)(O)OP(=O)(O)O)[C@@H](O)[C@H]1O
The series is described as §1. In outline:
as §2

Compound in series [10]: CCCCNc1nc(N)c2ncn([C@@H]3O[C@H](COP(=O)(O)OP(=O)(O)OP(=O)(O)O)[C@@H](O)[C@H]3O)c2n1
The description is as §1. The gist of the method: as §2

Compound in series [11]: CCCCSc1nc(N)c2ncn(C3O[C@H](COP(=O)(O)OP(=O)(O)O)[C@@H](O)[C@H]3O)c2n1
The description is as §1. The gist of the method:
as §2

With `Nc1ncnc2c1nc(SC1CCCCCC1)n2C1O[C@H](COP(=O)(O)OP(=O)(O)OP(=O)(O)O)[C@@H](O)[C@H]1O` (stereo partly specified), the affinity in series [1], expressed as Ki, was 31 µM.

B1: Ectonucleoside triphosphate diphosphohydrolase 1 (Bos taurus), O18956 (protein)
chain: T1 sequence (O18956 whole entry)
As to B1, the Km in [2] is 26 µM; in series [3] it was 33 µM; in series [4] it was 36 µM; in series [5], 28 µM; in series [6] it was 20 µM; in series [7], 22 µM. The Km worked out at 12 µM in series [8], 18 µM in series [9], 32 µM in [10] and 63 µM in series [11].

Broadly, the Ki is a measure of affinity in units of concentration, obtained from inhibition or displacement. Read a high Ki as lower affinity. One may read the Km as the concentration of substrate that gives half-maximal velocity.
